Reference: ChEMBL document CHEMBL3596096, “Synthesis and biological evaluation of quinones derived from natural product komaroviquinone as anti-Trypanosoma cruzi agents” (Bioorg Med Chem Lett, 2015)
Activity calls are given as the source filed them. No cut-off for these calls is given here.

Columns and labels:
[1] = tested on: Trypanosoma cruzi; experiment: Antitrypanosomal activity against trypomastigotes stage of Trypanosoma cruzi infected in human HT1080 cells assessed as inhibition of parasite growth after 24 hrs by microscopic analysis; type: functional, organism-based; details: HT-1080, 24 h
Procedure, shortened: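 Trypomastigotes suspended in DMEM and incubated 24 h with a range of compound concentrations or vehicle (0.1% ethanol). Live parasites were counted microscopically, and the IC50 was determined from the concentration series.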

[2] = tested on: Trypanosoma cruzi; experiment: Antitrypanosomal activity against trypomastigotes stage of Trypanosoma cruzi infected in human HT1080 cells assessed as inhibition of parasite growth at 1 uM after 24 hrs by microscopic analysis; type: functional, organism-based; details: HT-1080
Procedure, shortened: (§1)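 Trypomastigotes suspended in DMEM and exposed 24 h to a single compound concentration, alongside vehicle (0.1% ethanol) control and benznidazole. Live parasites were counted microscopically. Values are the mean of four independent experiments, with significance versus control by two-tailed unpaired Student's t-test.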

[3] = tested on: HT-1080; experiment: Induction of reactive oxygen species formation in human HT1080 cells at 10 to 50 µM by fluorometric analysis; type: functional, cell-based
Procedure, shortened: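 Intracellular ROS in host HT1080 cells was measured with an intracellular ROS assay kit, read out as fluorescence intensity (RFU). H2O2 and benznidazole were included for comparison.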

[4] = tested on: Trypanosoma cruzi; experiment: Antitrypanosomal activity against trypomastigotes stage of Trypanosoma cruzi infected in human HT1080 cells assessed as inhibition of parasite growth at 10 uM after 24 hrs by microscopic analysis; type: functional, organism-based; details: HT-1080; procedure, shortened: as §1

Row | Compound | IC50 [1] [nM] | further results
1 | COC1=C(C(C)C)C(=O)C=C(CC(C)(C)O)C1=O | > 10000 | –
2 | COC1=C(C(C)C)C(=O)C2=C(C[C@@]34CCCC(C)(C)[C@@H]3C[C@]2(O)O4)C1=O [KOMAROVIQUINONE] | 250 | growth inhibition (GI) [2]: Active; Activity [3]: Active; growth inhibition (GI) [4]: Active
3 | COc1c2c(c(OC)c(C(C)C)c1OC)C1(O)C[C@H]3C(C)(C)CCC[C@@]3(C2)O1 | – | growth inhibition (GI) [4]: inactive
4 | COC1=C(C(C)C)C(=O)C=C(CN(C)C(=O)C2CCCCC2)C1=O | 1100 | –
5 | COC1=C(C(C)C)C(=O)C=C(COC(C)C)C1=O | > 10000 | –
6 | COC1=C(C(C)C)C(=O)C=C(CN2CCCC2=O)C1=O | > 10000 | –
7 | COC1=C(C(C)C)C(=O)C=C(CN(C(=O)C2CCCCC2)C2CCCCC2)C1=O | 2400 | –
8 | COc1cc(C[C@@]23CCCC(C)(C)[C@@H]2CC(=O)O3)c(OC)c(OC)c1C(C)C | – | growth inhibition (GI) [4]: inactive
9 | CCCCCCCC1=CC(=O)C(C(C)C)=C(OC)C1=O | > 10000 | –
10 | COC1=C(C(C)C)C(=O)C=C(CN(C)C(=O)c2ccccc2)C1=O | > 10000 | –
11 | COC1=C(C(C)C)C(=O)C=C(COc2cccnc2)C1=O | > 10000 | –
12 | COC1=C(C(C)C)C(=O)C=C(Cn2cnc([N+](=O)[O-])c2)C1=O | > 10000 | –
13 | COC1=C(C(C)C)C(=O)C=C(COC(Cn2cncn2)c2ccc(F)cc2F)C1=O (centres undefined) | 300 | –
14 | COc1c(C[C@@]23CCCC(C)(C)[C@@H]2CC(=O)O3)c(I)c(OC)c(C(C)C)c1OC | – | growth inhibition (GI) [4]: inactive
15 | COC1=C(C(C)C)C(=O)C=C(CC2CCCCC2)C1=O | > 10000 | –
16 | COC1=C(C(C)C)C(=O)C=C(Cn2cncn2)C1=O | 9800 | –
17 | COC1=C(C(C)C)C(=O)C=C(COC2CCCCC2)C1=O | > 10000 | –
18 | COC1=C(C(C)C)C(=O)C=C(CN2C(=O)CCc3ccccc32)C1=O | 2000 | –
19 | COC(=O)C[C@@H]1C(Cc2cc(OC)c(C(C)C)c(OC)c2OC)=CCCC1(C)C | – | growth inhibition (GI) [4]: inactive
20 | COC1=C(C(C)C)C(=O)C=C(COc2ccccc2)C1=O | > 10000 | –
21 | COC1=C(C(C)C)C(=O)C=C(CNC(=O)C2CCCCC2)C1=O | 330 | –
22 | COC1=C(C(C)C)C(=O)C=C(CC(O)(Cn2cncn2)c2ccc(F)cc2F)C1=O (centres undefined) | 540 | Activity [3]: Active
23 | COC1=C(C(C)C)C(=O)C=C(C[C@@]23CCCC(C)(C)[C@@H]2CC(=O)O3)C1=O | – | growth inhibition (GI) [2]: Active; growth inhibition (GI) [4]: Active
24 | COC1=C(C(C)C)C(=O)C(C(C)(C)O)=C(C)C1=O | – | growth inhibition (GI) [2]: Active; growth inhibition (GI) [4]: Active
25 | COC1=C(C(C)C)C(=O)C=C(CC2(O)CCCCC2)C1=O | 590 | –
26 | COC1=C(C(C)C)C(=O)C=C(Cc2ccccc2)C1=O | > 10000 | –
27 | O=C(Cn1ccnc1[N+](=O)[O-])NCc1ccccc1 [BENZNIDAZOLE] | 6800 | Activity [3]: Active
